Pemphigus Ab inh: human desmoglein-3 autoantibody binding inhibition. binding (percent of control), % at 10 µM. P32926. 0.48% of 310,000 active. DSG3-coupled beads, scFv-anti-DSG3-GFP binding, flow cytometry; hits give low values;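 active = binding more than 3 SD below its plate's average and above zero; inconclusive = below that plate limit but binding exactly zero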;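 note: hits lower antibody fragment binding to DSG3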
ALR H2O2 inh: blocks human ALR sulfhydryl oxidase activity. P55789. purified ALR, DTT oxidation, H2O2 HRP-luminol luminescence. inhibition, % (no concentration beside the values). 3.8% of 290,000 active;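 active = mean replicate inhibition above about 79%, with every replicate also reaching it, limit read from the data; inconclusive = only one of the two criteria met; inactive = mean below limit and not every replicate reaching it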
Target sequence (P55789 whole entry, looked up): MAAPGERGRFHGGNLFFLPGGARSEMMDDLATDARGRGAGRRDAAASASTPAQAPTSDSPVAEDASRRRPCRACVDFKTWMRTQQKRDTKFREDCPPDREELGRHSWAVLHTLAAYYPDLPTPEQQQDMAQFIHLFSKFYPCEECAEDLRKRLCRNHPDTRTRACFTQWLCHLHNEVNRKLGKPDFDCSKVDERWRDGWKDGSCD
NLRP3 yeast inh: blocks the NALP3 inflammasome reconstituted in yeast | Yeast reconstituted NLRP3/ASC/caspase-1, beta-gal luminescence, 24 h | inhibition, % at 10 µM | 0.39% of 330,000 active | AID 2825;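 active = inhibition of 50% or more; inactive = inhibition below 50%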
PolyA inh: inhibitors of polyadenylation in S. cerevisiae | activity score, % at 12 µM | S. cerevisiae SKY197-pL101 polyadenylation reporter, beta-gal luminescence; efflux-impaired pdr1/pdr3 knockout yeast; score 100 = 6 SD above DMSO | 0.02% of 300,000 active;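 active = lowest replicate activity score at least 50, where 100 means six control SD above control mean; inconclusive = lowest score under 50 but half or more replicates reach 50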;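 note: yeast exposed to compound for 9 h at 30 °C; higher score means more reporter readthrough which indicates perturbed polyadenylation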
NALP1 yeast inh: blocks the NALP1 inflammasome reconstituted in yeast. S. cerevisiae NALP1/ASC/caspase-1 growth, X-gal OD620, 72 h. inhibition, % at 10 µM. 0.61% of 280,000 active. AID 2071; in the data active = inhibition mostly above about 24%, no sharp cut-off; inactive = mostly below about 32%
Arr AP2 block: inhibitors of human beta-arrestin and AP2 interaction | FITC-arrestin peptide / GST-AP2 beads, flow cytometry; AP2 beta2 appendage carries R879A mutation | inhibition, % at 10 µM | 0.31% of 340,000 active;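 active = inhibition above a set limit, near 3 SD of compounds lacking own fluorescence, cut at about 54% in these data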
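Assay system: GST-AP2 R879A bound to glutathione beads, E. coli-expressed; Medium: PBS with 0.05% Tween 20 and 0.1% BSA; Also added: fluorescein-tagged arrestin peptide at 50 nM final; Timing: 12 min plus 1 h, RT; Measured by: flow cytometry, FL1 (488/535 nm); Evaluation: percent drop in bead-associated FITC signal.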
Each line names hits and unclear results; the compound was inactive in the other large screens. Hits are enriched below; roughly 4.6% of the tested compounds scored in any of these assays.

N#Cc1ccc(S(=O)(=O)N2CCN(C(=O)[C@@H]3CCCN3C(=O)c3cccs3)CC2)cc1	none (no result: PolyA inh, NALP1 yeast inh)
NC(=O)c1ccc(-c2ccc(Br)cc2)o1	ALR H2O2 inh 98 (no result: Pemphigus Ab inh)
O=C(CC1CCCC1)N1CCCC(Nc2cccc(F)c2)C1 (configuration not stated)	ALR H2O2 inh 92
O=c1c2ccccc2cnn1Cc1n[nH]c(=S)n1-c1ccccc1Cl	ALR H2O2 inh 84
CC(=O)Nc1ccccc1NC(=O)c1cccc2ccccc12	none (no result: ALR H2O2 inh)
CCOc1ccc(S(=O)(=O)N2CCN(C(=O)CCOc3ccccc3C)CC2)cc1	none (no result: NALP1 yeast inh)
C[C@@H]1CN([C@@H](C)CO)C(=O)c2cc(NC(=O)C3CC3)ccc2O[C@@H]1CN(C)C(=O)NC1CCCCC1	none (no result: PolyA inh, NALP1 yeast inh)
O=S(=O)(Cc1ccccc1)N1CCNCC1	none
Brc1ccc2nc(-c3c[nH]c4ccccc34)cn2c1	none (no result: ALR H2O2 inh)
O=C(CSc1nnc(SCc2ccccc2)s1)N/N=C/C=C\c1ccco1	ALR H2O2 inh 97
Cc1csc2c(N3CCCCC3)ncnc12	none
CC(Sc1nc2ccccc2s1)C(=O)N1CCOCC1 (configuration not stated)	ALR H2O2 inh 99
COc1ccc([N+](=O)[O-])cc1N(CC(O)CN1C(=O)NC(C)(C)C1=O)S(=O)(=O)c1ccccc1 (configuration not stated)	none (no result: Pemphigus Ab inh)
Cn1sc(NC(=O)c2ccc(Cl)cc2)nc1=O	ALR H2O2 inh 97.2
Nc1c(-c2ccccc2)nc(Cl)nc1-c1ccccc1	NALP1 yeast inh 33.8
Nc1ncc(Br)cc1S(=O)(=O)NCCC(=O)N1CCN(c2ccccn2)CC1	none
CN1CCN(Cc2nc3ccccc3c(=O)n2Cc2nc(-c3ccc4ccccc4c3)cs2)CC1	ALR H2O2 inh 98 (no result: NLRP3 yeast inh)
COc1cc(C=C2C(=O)c3ccccc3C2=O)ccc1O	none
COc1ccc(-c2nsc(SCC(=O)NCC3CCCO3)n2)cc1 (configuration not stated)	ALR H2O2 inh 95
S=c1nc(-c2ccccc2)n(Cc2cccnc2)c2c1CCCC2	ALR H2O2 inh 94 (no result: Pemphigus Ab inh, Arr AP2 block)
CN(C)CCCn1c2c(c(SCC(=O)Nc3ccc4c(c3)OCCO4)nc1=O)CCC2	ALR H2O2 inh 98.8 (no result: NALP1 yeast inh)
CC1(C)CC2(C)CC(=O)C1C(C(=O)O)C2C(=O)O (configuration not stated)	none (no result: ALR H2O2 inh, NLRP3 yeast inh, PolyA inh, NALP1 yeast inh, Arr AP2 block)
CCN(CC)C(=O)C1=C(C)N(Cc2ccc(C(C)(C)C)cc2)C(=O)C(CC(=O)NCCCCc2ccccc2)C1 (configuration not stated)	none (no result: ALR H2O2 inh, NLRP3 yeast inh, PolyA inh, NALP1 yeast inh, Arr AP2 block)
CCOC(=O)N/N=C/c1ccc(F)cc1	none
CC(=O)c1cc2c(cc1F)C(C)(C)CCC2(C)C	none (no result: ALR H2O2 inh, NLRP3 yeast inh, PolyA inh, NALP1 yeast inh)
O=C(Nc1cc(Cl)ccc1C(=O)O)c1ccc(CN2C(=O)c3ccccc3C2=O)cc1	none (no result: ALR H2O2 inh, NLRP3 yeast inh, NALP1 yeast inh)
Cc1ccc(N2C(=O)c3ccc(C(=O)N4CCN(c5ccc(C)c(C)c5)CC4)cc3C2=O)cc1	none
O=C1CC(Nc2ccc(N3CCOCC3)cc2)C(=O)N1c1cccc(C(F)(F)F)c1 (configuration not stated)	none (no result: ALR H2O2 inh, NALP1 yeast inh)
CCc1nc(N2CCN(C(=O)CCl)CC2)c2c3c(sc2n1)CC(C)CC3 (configuration not stated)	NALP1 yeast inh 40.2
O=C(CNC(=O)c1cccnc1)N/N=C/c1ccc(O)cc1O	ALR H2O2 inh 78
CCOc1ccc(CNC(=O)CS(=O)(=O)Cc2nc(-c3ccc(OC)cc3)oc2C)cc1	none
CCOC(=O)CSC1=Nc2ccccc2C2=NC(CC(=O)NCc3ccc(OC)cc3)C(=O)N12 (configuration not stated)	none
COc1ccccc1-c1cc(C(F)(F)F)nc(S(C)(=O)=O)n1	Pemphigus Ab inh inconclusive, ALR H2O2 inh 91
CC(C)(C)c1ccc(/C=N/NC(=S)Nc2cccnc2)cc1	none (no result: Pemphigus Ab inh, Arr AP2 block)
COc1ccc(-n2c(=O)[nH]cc(C(=O)N3CCCc4ccccc43)c2=O)cc1	NALP1 yeast inh 27.1
CC1CCC/C(=C\c2ccc(O)cc2)C1=O (configuration not stated)	ALR H2O2 inh 91.6 (no result: NALP1 yeast inh)
CC(=S)/C=C1\Sc2ccccc2N1C	ALR H2O2 inh 83
COc1ccc(C(=O)NNC(=S)NC(=O)c2cccc([N+](=O)[O-])c2)cc1	ALR H2O2 inh 98 (no result: NALP1 yeast inh)
CC(Oc1ccc(F)cc1)C(=O)Nc1ccccc1N1CCCCC1 (configuration not stated)	none (no result: Pemphigus Ab inh)
Cc1ccc(NC(=S)NNC(=O)c2nn(C)c(C)c2Cl)cc1	ALR H2O2 inh 90
COc1ccc(CNC(=O)CSCc2ccccc2Cl)cc1	ALR H2O2 inh 98.1 (no result: Pemphigus Ab inh)
O=S(=O)(Nc1ccc2c(c1)OCCO2)c1cccc2nsnc12	NALP1 yeast inh 31.2 (no result: ALR H2O2 inh)
CCOC(=O)c1ccc(NC(=O)CSc2nc3c(c(=O)n2CC)SC(C)C3)cc1 (configuration not stated)	ALR H2O2 inh 99 (no result: NALP1 yeast inh)
CCCCOc1ccc(NC(=O)c2cnc(C)cn2)cc1	NALP1 yeast inh 44.8
COc1ccc(S(=O)(=O)N2CCN(C(=O)Nc3ccccc3OC)CC2)cc1	none
Cc1ccc(NC(=O)CN2CCN(C)CC2)cc1Br	none (no result: ALR H2O2 inh)
C/C(=N\Nc1nc2ccccc2[nH]1)c1ccc2c(c1)OCCO2	ALR H2O2 inh 99
Cc1cccc2cc(-c3nc4ccc(C(=O)O)cc4[nH]3)c(=O)oc12	none
Cc1[nH]c2ccccc2c1CCNS(=O)(=O)c1ccc(S(N)(=O)=O)cc1	ALR H2O2 inh 90
CCN1CCN(C(=O)CS(=O)Cc2nc(-c3cccc(C)c3)oc2C)CC1 (configuration not stated)	ALR H2O2 inh 99
OC(CNCCc1ccc(C(F)(F)F)cc1)COC(c1ccccc1)c1ccccc1 (configuration not stated)	none
CCc1ccc2c(c1)cc(CN(C(=S)Nc1ccccc1C)C1CC1)c1nnnn12	none
C#CCN1C(=O)S/C(=C\c2ccc(-c3ccc(C(=O)O)cc3C)o2)C1=O	ALR H2O2 inh 90 (no result: NLRP3 yeast inh)
COc1ccccc1NC(=O)C(C(C)C)N1C(=O)c2ccccc2C1=O (configuration not stated)	none
CSc1ccc(/C=C/C(=O)N2CCCN(C)CC2)cc1	ALR H2O2 inh 99
Cn1c(=Nc2ccccc2)sc2ccccc21	none
Fc1cccc(Cl)c1-c1nnc2ccc3ccccc3n12	ALR H2O2 inh 98
Cc1cccc(OCc2nnc(SCC(=O)N(C)C3CCCCC3)o2)c1	none (no result: ALR H2O2 inh, PolyA inh, NALP1 yeast inh)
O=C(CC1C(=O)NCCN1Cc1ccccc1)NCCN1CCCCC1=O (configuration not stated)	none
CCOC(=O)c1c(C)c(C(=O)NCCOC)c(C)n1CC	none
O=C(c1ccc(C(F)(F)F)cc1)C1CCCN(C(=O)CCc2cnccn2)C1 (configuration not stated)	NALP1 yeast inh 38
O=C(NCc1ccncc1)/C(=N/O)c1ccccc1	Pemphigus Ab inh 75.4
COc1cc(NC(=O)c2ccc3c(SCC(=O)O)c4c(nc3c2)CCCC4)cc(OC)c1OC	ALR H2O2 inh 97
